Data from ChEMBL document CHEMBL1124280, “Synthesis and biological evaluation of isomeric dinucleoside monophosphates and monomethylphosphonates of 9-beta-D-arabinofuranosyladenine and related analogues” (1988).
Converted amounts (≈) assume the structure as drawn.

Assays:
Type in all cases: functional
Oryctolagus cuniculus [1] = species on record: Oryctolagus cuniculus; test: Antiviral activity in primary rabbit kidney cell cultures against vaccinia virus
Homo sapiens [2] = species on record: Homo sapiens; test: Minimum cytotoxic concentration in diploid (E6SM) human cell culture
Outline: (§1)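 Uninfected confluent monolayers (rabbit kidney, HeLa, Vero or E6SM) were incubated with compound for the same time as the antiviral assay. The value is the lowest concentration (µg/mL) that causes a microscopically detectable change in normal cell morphology.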

[3] = Inhibitory effect on proliferation of Human T-Lymphoblast (Molt/4F) cells; conditions: read-out: ID50 (the source's name)
L1210 = test: Inhibitory effect on Proliferation of Murine Leukemia (L1210); conditions: Mus musculus, read-out: ID50 (the source's name)
Oryctolagus cuniculus [4] = species on record: Oryctolagus cuniculus; test: Antiviral activity in primary rabbit kidney cell cultures against Herpes Simplex virus type 1 (TK-strain B2006)
Oryctolagus cuniculus [5] = species on record: Oryctolagus cuniculus; test: Antiviral activity in primary rabbit kidney cell cultures against Herpes simplex virus type 2 Strain 196
Oryctolagus cuniculus [6] = species on record: Oryctolagus cuniculus; test: Antiviral activity in primary rabbit kidney cell cultures against vesicular stomatitis virus
Oryctolagus cuniculus [7] = species on record: Oryctolagus cuniculus; test: Antiviral activity in primary rabbit kidney cell cultures against Herpes Simplex virus type 1 (McIntyre strain)
Oryctolagus cuniculus [8] = species on record: Oryctolagus cuniculus; test: Antiviral activity in primary rabbit kidney cell cultures against Herpes simplex virus type 2 Strain Lyons
Oryctolagus cuniculus [9] = species on record: Oryctolagus cuniculus; test: Minimum cytotoxic concentration against herpes simplex virus in primary rabbit kidney cell cultures; outline: as §1
Oryctolagus cuniculus [10] = species on record: Oryctolagus cuniculus; test: Antiviral activity in primary rabbit kidney cell cultures against Herpes simplex virus type 2 Strain G
Oryctolagus cuniculus [11] = species on record: Oryctolagus cuniculus; test: Antiviral activity in primary rabbit kidney cell cultures against Herpes Simplex virus type 1 (KOS strain)
Oryctolagus cuniculus [12] = species on record: Oryctolagus cuniculus; test: Antiviral activity in primary rabbit kidney cell cultures against Herpes Simplex virus type 1 (TK-strain VMW I837)
Vero [13] = test: Minimum cytotoxic concentration in vero cells of African green monkey kidney; conditions: Chlorocebus sabaeus; outline: as §1
HeLa [14] = test: Minimum cytotoxic concentration against vaccinia virus in aneuploid (Hela) human cells; outline: as §1
Homo sapiens [15] = species on record: Homo sapiens; test: Minimum inhibitory concentration against vaccinia virus in diploid (E6SM) human cell culture
Vero [16] = test: Minimum inhibitory concentration against vaccinia virus in vero cells of African green monkey kidney; conditions: Chlorocebus sabaeus
HeLa [17] = test: Minimum inhibitory concentration against vaccinia virus in aneuploid (Hela) human cells
Oryctolagus cuniculus [18] = species on record: Oryctolagus cuniculus; test: Antiviral activity in primary rabbit kidney cell cultures against Herpes Simplex virus type 1 (Fstrain)
FM3A = test: Inhibitory effect on proliferation of Murine mammary Carcinoma (FM3A); conditions: Mus musculus, read-out: ID50 (the source's name)
Homo sapiens [19] = species on record: Homo sapiens; test: Inhibitory effect on proliferation of Human B-Lymphoblast (Raji); conditions: read-out: ID50 (the source's name)

SMILES | MIC (Oryctolagus cuniculus [1]) [µg/mL] | MCC (Homo sapiens [2]) [µg/mL] | IC50 [3] [µg/mL] | IC50 (L1210) [µg/mL] | MIC (Oryctolagus cuniculus [4]) [µg/mL] | MIC (Oryctolagus cuniculus [5]) [µg/mL] | MIC (Oryctolagus cuniculus [6]) [µg/mL] | MIC (Oryctolagus cuniculus [7]) [µg/mL] | MIC (Oryctolagus cuniculus [8]) [µg/mL] | MCC (Oryctolagus cuniculus [9]) [µg/mL] | MIC (Oryctolagus cuniculus [10]) [µg/mL] | MIC (Oryctolagus cuniculus [11]) [µg/mL] | MIC (Oryctolagus cuniculus [12]) [µg/mL] | MCC (Vero [13]) [µg/mL] | MCC (HeLa [14]) [µg/mL] | MIC (Homo sapiens [15]) [µg/mL] | MIC (Vero [16]) [µg/mL] | MIC (HeLa [17]) [µg/mL] | MIC (Oryctolagus cuniculus [18]) [µg/mL] | IC50 (FM3A) [µg/mL] | further results
Nc1ncnc2c1ncn2[C@@H]1O[C@H](COP(=O)([O-])OC[C@H]2O[C@H](n3cnc4c(N)ncnc43)[C@@H](O)[C@@H]2O)[C@@H](O)[C@@H]1O.[Na+] | 7 | ≥ 400 | 43 | > 100 | 300 | 100 | > 400 | 70 | 20 | > 400 | 70 | 70 | 150 | > 400 | > 400 | 20 | 70 | 200 | 70 | 86.6 | IC50 (Homo sapiens [19]): > 100 µg/mL
Nc1ncnc2c1ncn2[C@@H]1O[C@H](CO)[C@@H](OP(=O)([O-])O[C@H]2[C@H](O)[C@H](n3cnc4c(N)ncnc43)O[C@@H]2CO)[C@@H]1O.[Na+] | 300 | > 400 | > 100 | > 100 | > 400 | > 400 | > 400 | > 400 | > 400 | > 400 | > 400 | > 400 | > 400 | ≥ 400 | ≥ 400 | > 400 | > 400 | > 400 | > 400 | > 100 | IC50 (Homo sapiens [19]): > 100 µg/mL
Nc1ncnc2c1ncn2C1O[C@H](CO)[C@@H](OP(=O)([O-])OC[C@H]2OC(n3cnc4c(N)ncnc43)[C@H](O)[C@H]2O)[C@@H]1O.[Na+] (stereo partly specified) | 2 | ≥ 400 | 23.3 | 10 | 20 | 20 | > 40 | 7 | 2 | 100 | 7 | 20 | 20 | > 40 | 100 | 10 | 20 | 20 | 10 | 20.4 | IC50 (Homo sapiens [19]): 32.3 µg/mL
Nc1ncnc2c1ncn2C1O[C@H](CO)C(OP(=O)([O-])OC[C@H]2OC(n3cnc4c(N)ncnc43)[C@@H](O)[C@@H]2O)[C@@H]1O.[Na+] (stereo partly specified) | 0.2 | > 400 | 13.6 | 22.2 | 20 | 7 | > 100 | 10 | 2 | > 200 | 7 | 20 | 20 | > 400 | ≥ 200 | 2 | 20 | 20 | 10 | 22.4 | IC50 (Homo sapiens [19]): 30 µg/mL
Nc1ncnc2c1ncn2[C@@H]1O[C@H](COP(=O)(O)O)[C@@H](O)[C@@H]1O [VIDARABINE PHOSPHATE] | 0.2 | ≥ 400 | 18.5 | 24.2 | 20 | 20 | > 400 | 10 | 2 | > 100 | 7 | 20 | 20 | ≥ 200 | ≥ 400 | 7 | 20 | 20 | 7 | 23.9 | IC50 (Homo sapiens [19]): 32.6 µg/mL
Nc1ncnc2c1ncn2[C@@H]1O[C@H](CO)[C@@H](O)[C@@H]1O [VIDARABINE] | 2 (≈ 7.48 µM) | > 400 | 16.7 (≈ 62.5 µM) | 21 (≈ 78.6 µM) | 20 (≈ 74.8 µM) | 20 (≈ 74.8 µM) | 20 (≈ 74.8 µM) | 10 (≈ 37.4 µM) | 7 (≈ 26.2 µM) | > 100 | 7 (≈ 26.2 µM) | 20 (≈ 74.8 µM) | 20 (≈ 74.8 µM) | ≥ 400 | > 200 | 7 (≈ 26.2 µM) | 70 (≈ 262 µM) | 20 (≈ 74.8 µM) | 7 (≈ 26.2 µM) | 21.1 (≈ 79 µM) | IC50 (Homo sapiens [19]): 25.9 µg/mL (≈ 96.9 µM)
